# In the library only some 3.4% were active in any assay of this set; here they are far more common.
# ROMK mod = human ROMK K+ channel modulation, primary screen; AID 1918; B-score at 10 µM; P48048; Tet-inducible ROMK, thallium flux fluorescence; actives lie on both sides; 130,000 tested, 2% active;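 active = signal ratio slope over the read window, or its plate-corrected B-score, at least 3 SD from the plate mean, either direction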;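 also: B-score of the F/F0 ratio slope over 7 to 12 s after thallium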
# PKD1 kinase inh = blocks activity of human protein kinase D1; PKD1 kinase fluorescence polarization assay; 200,000 tested, 0.056% active; Q15139; inhibition, % (no concentration beside the values); in the data active = inhibition above about 50%
# MDM2 E3 inh = inhibitors of human Mdm2 E3 ubiquitin ligase; Q00987; cell-based MDM2 ubiquitination luciferase reporter, 2 h; 0 = plate control, 100 = twice control, blank-subtracted; signal enhancement, % at 5 µM; 210,000 tested, 0.11% active; AID 1230;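 active = signal enhancement of 30% or more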;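 also: luminescence tracks abundance of the self-degrading MDM2-luciferase fusion protein; higher signal means inhibition of MDM2 E3 ligase activity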
#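 test system = mammalian cells stably expressing self-ubiquitinating, self-degrading MDM2 E3–luciferase fusion | quantity = 2000 cells/well | incubation = cell settling 4 h, compound treatment 2 h, both 37 °C | signal = luminescence with SteadyLite reagent, 15 min at room temperature | evaluation = % enhancement relative to plate controls after blank subtraction | benchmarks = plate controls and plate blanks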
# Redox H2O2 prof = compounds producing H2O2 with reducing agent – biochemical, NIH compound library profiling, artefact control for MLSCN library redox annotation, primary screen; 200,000 tested, 0.03% active; activation, % at 10 µM; AID 878; DTT-dependent redox cycling H2O2, phenol red/HRP absorbance; 100% = 100 µM peroxide control, 0% = buffer;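 active = activation of at least 50% relative to the plate's high and low controls in the primary single-dose screen; inactive = activation below 50%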;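 also: compound incubated with DTT at 0.8 mM final as the reducing agent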
# KCC2 mod = modulates chloride dependent transport by human KCC2. Q9H2X9. KCC2 cells, thallium flux FluoZin-2 fluorescence. B-score of Tl+ flux slope (higher = more flux/activation; lower = inhibition) at 10 µM. 190,000 tested, 2.2% active. AID 1456;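 active = thallium flux slope and its plate-corrected score both differing from the plate sample mean at a set confidence after two filtering rounds, in either direction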;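 also: slope of fluorescence scaled to starting intensity during 10 to 20 s after thallium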
# p97 inhibitor = blocks human p97 ATPase activity. recombinant p97 ATPase, Kinase-Glo ATP luminescence, 3 h. inhibition, % at 8 µM. 220,000 tested, 0.42% active. AID 1481; in the data active = inhibition above about 15%;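 also: 0% = DMSO vehicle and 100% = wells lacking enzyme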
# Target sequence (P55072 whole entry, looked up): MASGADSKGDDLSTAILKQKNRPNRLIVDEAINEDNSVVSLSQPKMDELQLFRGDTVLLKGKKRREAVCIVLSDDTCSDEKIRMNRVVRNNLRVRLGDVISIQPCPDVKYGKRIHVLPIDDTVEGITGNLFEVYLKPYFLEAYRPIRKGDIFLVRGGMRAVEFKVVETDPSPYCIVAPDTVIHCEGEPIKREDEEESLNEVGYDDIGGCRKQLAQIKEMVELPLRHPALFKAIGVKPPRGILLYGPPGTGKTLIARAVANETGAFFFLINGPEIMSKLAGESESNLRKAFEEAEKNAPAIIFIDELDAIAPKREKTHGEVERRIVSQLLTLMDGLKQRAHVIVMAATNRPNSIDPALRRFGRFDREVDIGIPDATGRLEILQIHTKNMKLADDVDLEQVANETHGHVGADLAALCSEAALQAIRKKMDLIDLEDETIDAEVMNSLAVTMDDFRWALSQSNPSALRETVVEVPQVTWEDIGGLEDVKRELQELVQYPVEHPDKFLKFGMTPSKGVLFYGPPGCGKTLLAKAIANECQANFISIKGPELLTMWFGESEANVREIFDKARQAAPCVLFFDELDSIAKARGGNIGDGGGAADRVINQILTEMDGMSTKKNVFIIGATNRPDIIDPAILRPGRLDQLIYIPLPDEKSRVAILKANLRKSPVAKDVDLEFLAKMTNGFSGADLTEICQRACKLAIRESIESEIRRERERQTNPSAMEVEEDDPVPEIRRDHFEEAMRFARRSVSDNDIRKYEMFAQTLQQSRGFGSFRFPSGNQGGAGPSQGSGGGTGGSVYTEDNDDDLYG
# KCC2 secondary = KCC2 (human) modulation, secondary assay; shares compounds with KCC2 mod; HEK293-KCC2, thallium flux, FluoZin2 fluorescence; hits give high values; normalised thallium flux (F/F0 slope) at 10 µM; 3,700 tested, 15% active;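 active = thallium flux slope above the same plate's solvent-only control mean plus 3 SD; inconclusive = the two replicate wells disagree; inactive = no significant difference from solvent-only control wells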
# KCC2 bumet counter = thallium flux persisting under bumetanide in KCC2 cells, counter-screen secondary assay | HEK293-KCC2 + bumetanide/ouabain, thallium flux FluoZin2; hits give high values | 3,700 tested, 49% active | normalized thallium flux at 10 µM | shares compounds with KCC2 mod;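 active = thallium entry rate above the same plate's blocked-transporter control wells by more than 3 SD; inconclusive = the two repeat wells disagree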;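 also: raw slope of fluorescence over initial fluorescence between 10 and 20 s after thallium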
# KCC2 sec2 = confirmation of human KCC2 transport modulators; shares compounds with KCC2 mod; HEK293-KCC2, thallium flux FluoZin2 fluorescence; actives lie on both sides; F/F0 rise rate, 10–20 s post-thallium; normalized thallium flux at 10 µM; 3,700 tested, 23% active; AID 1715;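 active = thallium flux slope more than 3 SD above or below the plate's solvent-only control mean, mostly below; inconclusive = the two repeat wells disagreed; inactive = no significant shift from solvent-only controls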;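 also: raw slope with 0.1% DMSO as baseline and bumetanide as block control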
# HEK counter1 = parental HEK flux effect, counter-screen; shares compounds with KCC2 mod; HEK293 parental cells, thallium flux FluoZin2, ouabain; baseline-ratio fluorescence slope, 10–20 s after thallium; thallium flux rate (normalised fluorescence) at 10 µM; 3,700 tested, 46% active; AID 1716;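 active = thallium flux rate significantly above the same plate's solvent-only control wells, beyond their mean plus 3 SD; inconclusive = the two replicate wells gave conflicting results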
# KCC2 retest ouab = modulates human KCC2 on retest with ouabain; AID 1717; raw Tl+ flux slope (below DMSO = inhibition, above = activation) at 10 µM; HEK293-KCC2, thallium flux FluoZin2 fluorescence; bidirectional: low = inhibitor, high = activator; 3,700 tested, 48% active; shares compounds with KCC2 mod;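 active = thallium flux slope beyond 3 SD from same-plate DMSO control mean in most replicates, usually higher, sometimes lower; inconclusive = repeat tests gave conflicting results; inactive = no significant difference from controls in most replicates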;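 also: slope of initial-normalized fluorescence between seconds 10 and 20 after thallium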
# HEK293 Tl flux2 = counter-screen for KCC2 modulators: effect in parental HEK293 cells. shares compounds with KCC2 mod. thallium flux FluoZin-2 fluorescence slope. thallium flux slope at 10 µM. 3,700 tested, 33% active. AID 1718;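 active = thallium flux slope above the same plate's solvent-control mean plus 3 SD in both duplicate wells; inconclusive = duplicate wells that disagreed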;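 also: run without ouabain in cells lacking the KCC2 cotransporter; slope of fluorescence scaled to its starting value between 10 and 20 s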
# Numbers without * were called inactive; u = inconclusive; x = no result shown.
SMILES,ROMK mod,PKD1 kinase inh,MDM2 E3 inh,Redox H2O2 prof,KCC2 mod,p97 inhibitor,KCC2 secondary,KCC2 bumet counter,KCC2 sec2,HEK counter1,KCC2 retest ouab,HEK293 Tl flux2
CC(CN1C(C)CCCC1C)OC(=O)c1ccccc1Cl (centres undefined),-0.195,-6.2,-23.6,-1.7,-0.339,5.3,x,x,x,x,x,x
c1cc2c(c(NCc3ccncc3)c1)CCCC2,-1.72,3.7,-3.3,0.6,0.631,2.6,x,x,x,x,x,x
S=c1[nH]c(-c2ccccc2)cn1/N=C/c1cccs1,x,x,-15.5,x,17.6*,7.6,0.0227*,0.0365*,0.0328,0.0164*,0.0288*,0.0161*
CC(O)CNc1nc2ccccc2n1CC(=O)NCC(F)(F)F (centres undefined),0.00648,1.7,-20.2,0.5,0.151,3.7,x,x,x,x,x,x
O=C(O)C/C(=C\c1cccc(NC(=O)c2ccccc2Cl)c1)c1nc2ccccc2s1,x,x,x,x,-4.09*,-0.6,0.00541,0.00507,0.0219*,u,0.0103*,0.0101
Cc1ccc(/C=C2/NC(=O)N(Cc3ccccc3F)C2=O)s1,-0.938,-10.5,-17.4,-0.4,-0.384,6.8,x,x,x,x,x,x
CCn1c(SCC(=O)c2c[nH]c3ccccc23)nnc1-c1cccs1,x,2.2,4.2,0.2,0.35,-7.0,x,x,x,x,x,x
O=C(Oc1cc2oc(=O)cc(-c3ccccc3)c2cc1Cl)C1CCCCC1,x,-13.1,-59.3,1.6,x,4.2,x,x,x,x,x,x
Cc1nn(Cc2ccccc2)c(Cl)c1C(=O)OCC(=O)NC(=O)NC12CC3CC(CC(C3)C1)C2,-0.000526,0.1,x,-0.3,-0.0413,-1.9,x,x,x,x,x,x
S=c1[nH]c2ccc(Cl)cc2[nH]1,0.942,-1.6,-10.0,-0.5,0.339,-5.8,x,x,x,x,x,x
COc1cc(C(=S)N2CCOCC2)cc(OC)c1OC(=O)Cc1ccc(F)cc1,x,-3.1,-6.9,0.3,-4.31*,1.7,0.00918,0.00689,0.028*,0.00392,0.0159*,0.0114
Cc1cc(C)n(-c2ccc(C(=O)OCn3nnc4ccccc4c3=O)cc2)n1,-2.41,-12.4,25.1,1.5,-0.316,0.3,x,x,x,x,x,x
O=C(CCc1ccccc1)c1c(O)cc(O)cc1O,x,x,-23.4,x,-1.43*,x,0.00545,0.00511,0.025*,0.00809,u,0.0109
Oc1c(N=NC(=S)Nc2ccccc2F)c2ccccc2n1Cc1cccc(Cl)c1,-0.222,0.2,-2.4,-0.6,3.59,0.5,x,x,x,x,x,x
CC(=O)Nc1cc2c(cc1NC(=O)Cn1nnc(-c3ccc(C)o3)n1)OCCO2,-1.06,-11.8,-11.4,-1.2,0.129,-6.1,x,x,x,x,x,x
CSc1nc(SC(C)C(=O)O)c2c3c(sc2n1)COC(C)(C)C3 (centres undefined),0.504,x,-7.8,x,4.8*,-1.9,0.00545,0.02*,u,0.0325*,0.034*,0.0209*
Cc1ccc(-c2csc(NC(=O)CCNC(=O)c3ccccc3Cl)n2)cc1,-1.38,-5.4,-3.3,0.3,-3.78*,-0.5,0.00613,0.00466,u,0.0076,u,0.0101
CC(=O)c1ccc(C(=O)Nc2nnc(-c3ccc(Cl)cc3)o2)cc1,x,x,2.4,x,22.1*,x,0.0219*,0.0904*,u,0.0452*,0.0497*,0.0158*
CCCCCCCCC(=O)NNC(=O)c1c(O)c2ccccc2n(CC)c1=O,-0.0758,-1.3,-4.2,-1.0,9.47*,2.4,0.00558,0.0219*,0.0355,0.0187*,0.0299*,0.0195*
CCn1c(O)c(N=NC(=S)NCC2CCCO2)c2ccccc21 (centres undefined),0.693,-3.1,-10.3,-2.3,53*,-4.2,0.00708,0.0781*,0.0582*,0.0553*,0.0674*,0.0563*
COc1ccc(N/C=C/c2nc(SC)nnc2C)cc1,-2.34,2.5,3.2,-0.2,-2.96*,-3.5,0.00681,0.0022*,0.0238*,0.004*,0.012*,0.00771*
Cc1ccc(NC(=O)CCn2c(=O)oc3ccccc32)cc1,-0.84,-1.8,8.8,0.0,x,1.9,x,x,x,x,x,x
CCOc1cc(/C=C(/C#N)c2ccc(F)cc2)ccc1OCc1ccc(C(=O)O)o1,1.98,-13.4,14.0,-0.8,-4.91*,-7.0,0.0159,0.00405,0.0237*,0.00547*,0.0123*,u
COc1ccc(-n2nnc3c(=O)n(CC(=O)N4CCCc5ccccc54)cnc32)cc1,x,0.1,x,0.0,-1.12,5.2,x,x,x,x,x,x
O=C1/C(=C/c2ccc(Cl)cc2)NC(=S)N1Cc1cccnc1,x,5.7,-12.7,-0.7,5.23*,4.8,0.007,0.00881*,0.0348,0.0102*,0.021,0.0113
SMILES,ROMK mod,PKD1 kinase inh,MDM2 E3 inh,Redox H2O2 prof,KCC2 mod,p97 inhibitor,KCC2 secondary,KCC2 bumet counter,KCC2 sec2,HEK counter1,KCC2 retest ouab,HEK293 Tl flux2
CC(C)Cn1c(SCC(=O)Nc2cccc(S(N)(=O)=O)c2)nc2ccccc2c1=O,0.00732,-3.3,-10.4,0.5,5.71*,3.1,0.00939,0.0176*,0.0304,0.0095*,u,0.0106*
CC(C)CCN1CCN(CCCn2cccn2)CC1CCO (centres undefined),0.00727,-9.1,-21.4,-1.4,x,1.5,x,x,x,x,x,x
O=C(CCCCn1c(=S)[nH]c2ccsc2c1=O)NCc1ccco1,0.29,-0.8,-12.1,-6.7,x,-1.0,x,x,x,x,x,x
COc1ccccc1-c1nnc2sc(COc3ccc(F)cc3)nn12,-3.13,13.8,-12.7,1.5,-3.91*,-8.0,0.00662,0.00478,u,0.00588*,0.0146*,u
O=c1[nH]c(CSc2ncnc3sc(-c4ccccc4)cc23)nc2ccccc12,x,x,-9.7,x,27*,8.6,0.0069,0.0244*,0.0314,0.021*,0.0315*,0.0137*
CS(=O)(=O)N(CCC(=O)O)Cc1ccccc1,x,-1.9,-1.1,2.1,1.28,4.3,x,x,x,x,x,x
O=C(NCc1ccccc1)c1ccc(S(=O)(=O)C(F)F)cc1,-0.119,-2.2,0.1,-1.4,-0.255,5.7,x,x,x,x,x,x
